Laboratory results reported in ChEMBL document CHEMBL1153465, “C5-Modified nucleosides exhibiting anticancer activity” (Bioorg Med Chem Lett, 2009).

Legend:
Assay type in all cases: functional
PC-3 [1] = experiment: Cytotoxicity against human PC3 cells at 10 uM by SRB assay
Summary of the method: (§1)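 Growth inhibition measured at one fixed test concentration by sulforhodamine B assay. Cells were kept in RPMI 1640 plus 5% fetal bovine serum at 37 °C under humidified 5% CO₂. Adriamycin served as positive control. Results are given as […] of cancer cell growth.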

HCT-15 [2] = experiment: Cytotoxicity against human HCT15 cells at 10 uM by SRB assay; summary of the method: as §1
NCI-H23 [3] = experiment: Cytotoxicity against human NCI-H23 cells at 10 uM by SRB assay; summary of the method: as §1
MDA-MB-231 [4] = experiment: Cytotoxicity against human MDA-MB-231 cells at 10 uM by SRB assay; summary of the method: as §1
MDA-MB-231 [5] = experiment: Cytotoxicity against human MDA-MB-231 cells by SRB assay
ACHN = experiment: Cytotoxicity against human ACHN cells by SRB assay
PC-3 [6] = experiment: Cytotoxicity against human PC3 cells by SRB assay
NCI-H23 [7] = experiment: Cytotoxicity against human NCI-H23 cells by SRB assay
NUGC-3 = experiment: Cytotoxicity against human NUGC3 cells by SRB assay
HCT-15 [8] = experiment: Cytotoxicity against human HCT15 cells by SRB assay

Compound	growth, % of control at 10 µM (PC-3 [1]) [%]	growth, % of control at 10 µM (HCT-15 [2]) [%]	growth, % of control at 10 µM (NCI-H23 [3]) [%]	growth, % of control at 10 µM (MDA-MB-231 [4]) [%]	GI50 (MDA-MB-231 [5]) [nM]	GI50 (ACHN) [nM]	GI50 (PC-3 [6]) [nM]	GI50 (NCI-H23 [7]) [nM]	GI50 (NUGC-3) [nM]	GI50 (HCT-15 [8]) [nM]
CC(=O)OC[C@H]1O[C@@H](n2cc(-c3cc(-c4ccccc4)no3)c(=O)[nH]c2=O)C[C@@H]1OC(C)=O	85.5	92.2	91.4	95	–	–	–	–	–	–
CCc1ccc(-c2cc(-c3cn([C@H]4C[C@H](OC(C)=O)[C@@H](COC(C)=O)O4)c(=O)[nH]c3=O)on2)cc1	62.8	92.2	92.7	97.4	–	–	–	–	–	–
COc1cccc2c1C(=O)c1c(O)c3c(c(O)c1C2=O)C[C@@](O)(C(=O)CO)C[C@@H]3O[C@H]1C[C@H](N)[C@H](O)[C@H](C)O1 [DOXORUBICIN]	–	–	–	–	610	410	730	510	250	1640
CC(C)(C)c1ccc(Cn2cc(-c3cn([C@H]4C[C@H](O)[C@@H](CO)O4)c(=O)[nH]c3=O)nn2)cc1	92.3	96.9	95	106	–	–	–	–	–	–
CCc1ccc(Cn2cc(-c3cn([C@H]4C[C@H](OC(C)=O)[C@@H](COC(C)=O)O4)c(=O)[nH]c3=O)nn2)cc1	91.2	88	77.2	97.7	–	–	–	–	–	–
CCCCCCCCc1cc(-c2cn([C@H]3C[C@H](O)[C@@H](CO)O3)c(=O)[nH]c2=O)on1	77.3	88.2	120	96.7	–	–	–	–	–	–
CCCc1cc(-c2cn([C@H]3C[C@H](OC(C)=O)[C@@H](COC(C)=O)O3)c(=O)[nH]c2=O)on1	88.1	98.8	96.9	102	–	–	–	–	–	–
CC(=O)OC[C@H]1O[C@@H](n2cc(-c3cc(-c4ccc(C(C)C)cc4)no3)c(=O)[nH]c2=O)C[C@@H]1OC(C)=O	50.3	80.9	108	83.2	–	–	–	–	–	–
CC(C)(C)c1ccc(-c2cc(-c3cn([C@H]4C[C@H](O)[C@@H](CO)O4)c(=O)[nH]c3=O)on2)cc1	87.9	79.8	98.9	102	–	–	–	–	–	–
CC(=O)OC[C@H]1O[C@@H](n2cc(-c3cn(Cc4ccccc4)nn3)c(=O)[nH]c2=O)C[C@@H]1OC(C)=O	92.1	92.3	98.2	102	–	–	–	–	–	–
CC(=O)OC[C@H]1O[C@@H](n2cc(-c3cn(Cc4ccc(C(C)(C)C)cc4)nn3)c(=O)[nH]c2=O)C[C@@H]1OC(C)=O	90.4	94.2	106	105	–	–	–	–	–	–
CC(=O)OC[C@H]1O[C@@H](n2cc(-c3cn(Cc4ccc(C(C)C)cc4)nn3)c(=O)[nH]c2=O)C[C@@H]1OC(C)=O	91.3	96.5	86.7	98.1	–	–	–	–	–	–
CCCCc1ccc(-c2cc(-c3cn([C@H]4C[C@H](OC(C)=O)[C@@H](COC(C)=O)O4)c(=O)[nH]c3=O)on2)cc1	30.4	71.4	97.4	72.2	–	–	–	–	–	–
CC(=O)OC[C@H]1O[C@@H](n2cc(-c3cc(-c4ccc(C(C)(C)C)cc4)no3)c(=O)[nH]c2=O)C[C@@H]1OC(C)=O	27.5	53.8	112	69.3	–	–	–	–	–	–
CC(=O)OC[C@H]1O[C@@H](n2cc(-c3cc(C)no3)c(=O)[nH]c2=O)C[C@@H]1OC(C)=O	92.4	102	101	106	–	–	–	–	–	–
O=c1[nH]c(=O)n([C@H]2C[C@H](O)[C@@H](CO)O2)cc1-c1cn(Cc2ccccc2)nn1	92.1	88.3	97.5	103	–	–	–	–	–	–
CCCCCc1cc(-c2cn([C@H]3C[C@H](OC(C)=O)[C@@H](COC(C)=O)O3)c(=O)[nH]c2=O)on1	93.9	98.7	88.9	91.5	–	–	–	–	–	–
